Data from paper PMC10427982 (eBioMedicine, 2023).
Marks after values point to notes of the source that are not given here.

What was measured:
[1] = tested on: human airway epithelial cells (HAE); conditions: cited from earlier work
[2] = after remdesivir 30 mg/kg i.v.; cited from earlier work
[3] = cited from earlier work
[4] = animal models; cited from earlier work
[5] = Multisite microdialysis pharmacokinetics after molnupiravir; assay type: in vivo, rat
Outline: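 Pregnant Sprague–Dawley rats (gestation day 16, 300 ± 50 g), fasted 12 h, under urethane anaesthesia (1 g/kg i.p.). Test compound in normal saline, with the ENT inhibitor in 10% DMSO/90% PEG-400, given together via the femoral vein. Microdialysis probes sit in the jugular vein, fetus, placenta and amniotic fluid, perfused with ACD solution. Dialysates are collected every 20 min for 6 h and assayed by UHPLC-MS/MS. n = 6, mean ± SEM.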

[6] = Multisite microdialysis pharmacokinetics after molnupiravir; assay type: in vivo, rat; remark: listed apart in the source
Outline: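 Pregnant Sprague–Dawley rats at gestation day 16 (300 ± 50 g), fasted 12 h and anaesthetised with urethane 1 g/kg i.p. Test compound in normal saline given alone via femoral vein catheter. Unbound drug and metabolite sampled by microdialysis in jugular vein, fetus, placenta and amniotic fluid, perfused with citrate-dextrose solution. Dialysates every 20 min over 6 h, UHPLC-MS/MS. Ratios taken as AUC quotients ×100%. n = 6, mean ± SEM.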

[7] = tested on: human ENT1; conditions: cited from earlier work
[8] = tested on: human ENT2; conditions: cited from earlier work
[9] = lactating rats administered molnupiravir; cited from earlier work
[10] = single and multiple doses; cited from earlier work
[11] = female, Sprague-Dawley, rat, amniotic fluid, iv, 100 mg/kg, with NBMPR (ENT inhibitor) 10 mg/kg i.v., co-administered
[12] = female, Sprague-Dawley, rat, blood, iv, 100 mg/kg, with NBMPR (ENT inhibitor) 10 mg/kg i.v., co-administered
[13] = female, Sprague-Dawley, rat, fetus, iv, 100 mg/kg, with NBMPR (ENT inhibitor) 10 mg/kg i.v., co-administered
[14] = female, Sprague-Dawley, rat, placenta, iv, 100 mg/kg, with NBMPR (ENT inhibitor) 10 mg/kg i.v., co-administered
[15] = placenta, + NBMPR 10 mg/kg i.v.
[16] = blood, molnupiravir 100 mg/kg i.v. alone
[17] = female, Sprague-Dawley, rat, amniotic fluid dialysate, iv, 100 mg/kg
[18] = female, Sprague-Dawley, rat, blood dialysate, iv, 100 mg/kg
[19] = female, Sprague-Dawley, rat, fetus dialysate, iv, 100 mg/kg
[20] = female, Sprague-Dawley, rat, placenta dialysate, iv, 100 mg/kg
[21] = amniotic fluid, + NBMPR 10 mg/kg i.v.
[22] = amniotic fluid, molnupiravir 100 mg/kg i.v. alone
[23] = fetus, molnupiravir 100 mg/kg i.v. alone
[24] = placenta, molnupiravir 100 mg/kg i.v. alone

## N#C[C@@]1(c2ccc3c(N)ncnn23)O[C@H](CO)[C@@H](O)[C@H]1O [GS-441524]
[1]
  EC50: 180 nM
[2]
  Transfer ratio from mother to amniotic fluid: 0.71 ± 0.19
  Transfer ratio from mother to fetus: 0.51 ± 0.18
  Transfer ratio from mother to placenta: 0.35 ± 0.09

## CC(C)C(=O)OC[C@H]1O[C@@H](n2ccc(NO)nc2=O)[C@H](O)[C@@H]1O [Molnupiravir]
[3]; 500 mg/kg
  Fetal finding at lower dose: decreased fetal body weight
[3]; 1000 mg/kg
  Fetal finding at high dose: internal and skeletal malformations of the fetus
[3]
  NOAEL for maternal and developmental toxicity: 250 mg/kg
[3]; pregnant rat model
  Finding at doses eight times the normal dose / expected exposure: developmental toxicity
[4]
  Increase of the bioavailability of NHC: more than 90%
[5]; [11]
  AUC(0-inf): 2770 ng·h/mL
  Cmax: 2140 ± 640 ng/mL
  MRT: 1.47 h
  half-life: 3.12 ± 0.833 h
[5]; [12]
  AUC(0-inf): 49600 ng·h/mL
  Cmax: 261000 ± 111000 ng/mL
  MRT: 0.283 h
  clearance: 59.2 ± 22.6 mL/min/kg
  half-life: 0.2 ± 0.0167 h
[5]; [13]
  AUC(0-inf): 1650 ng·h/mL
  Cmax: 2410 ± 180 ng/mL
  MRT: 0.833 h
  half-life: 0.433 ± 0.1 h
[5]; [14]
  AUC(0-inf): 1880 ng·h/mL
  Cmax: 1020 ± 190 ng/mL
  half-life: 3 ± 1.42 h
[5]; [15]
  MRT: 3.95 ± 1.48 h
[6]; blood, molnupiravir 100 mg/kg i.v.
  Time up to which detected: up to 200 min
[6]; [16]
  CL: 21.89 ± 2.99 mL/min/kg
[6]; conceptus, molnupiravir 100 mg/kg i.v.
  Time for the maximum concentration in the conceptus: approximately 40 min
[6]; female, Sprague-Dawley, rat, amniotic fluid (relative to blood), iv, 100 mg/kg
  Kp: 0.05 ± 0.01
[6]; female, Sprague-Dawley, rat, amniotic fluid dialysate, intravenous, 100 mg/kg
  concentration at 60 min: 1.48 ng/mL
[6]; [17]
  AUC(0-inf): 4660 ng·h/mL
  Cmax: 2110 ± 380 ng/mL
  half-life: 13.8 ± 2.88 h
[6]; female, Sprague-Dawley, rat, amniotic fluid, iv, 100 mg/kg
  MRT: 1.73 h
[6]; female, Sprague-Dawley, rat, blood dialysate, intravenous, 100 mg/kg
  concentration at 140 min: 18.2 ng/mL
[6]; [18]
  AUC(0-inf): 61600 ng·h/mL
  Cmax: 219000 ± 42300 ng/mL
  half-life: 0.183 ± 0.0333 h
[6]; female, Sprague-Dawley, rat, blood, iv, 100 mg/kg
  MRT: 0.267 h
[6]; female, Sprague-Dawley, rat, fetus (relative to blood), iv, 100 mg/kg
  Kp: 0.03 ± 0.01
[6]; female, Sprague-Dawley, rat, fetus dialysate, intravenous, 100 mg/kg
  concentration at 140 min: 3.02 ng/mL
[6]; [19]
  AUC(0-inf): 3310 ng·h/mL
  Cmax: 3540 ± 1320 ng/mL
  half-life: 0.483 ± 0.0833 h
[6]; female, Sprague-Dawley, rat, fetus, iv, 100 mg/kg
  MRT: 0.7 h
[6]; female, Sprague-Dawley, rat, placenta (relative to blood), iv, 100 mg/kg
  Kp: 0.02 ± 0.009
[6]; female, Sprague-Dawley, rat, placenta dialysate, intravenous, 100 mg/kg
  concentration at 80 min: 15.1 ng/mL
[6]; [20]
  AUC(0-inf): 2420 ng·h/mL
  Cmax: 2560 ± 730 ng/mL
  half-life: 1 ± 0.417 h
[6]; female, Sprague-Dawley, rat, placenta, iv, 100 mg/kg
  MRT: 1.17 h
[6]; molnupiravir 100 mg/kg i.v.
  Time within which metabolized to NHC: ≤ 20 min

## O=c1nc(NO)ccn1[C@@H]1O[C@H](CO)[C@@H](O)[C@H]1O [NHC, β-D-N4-hydroxycytidine]
[4]
  Bioavailability: poor bioavailability
[7]
  Interaction with transporter: interacts
[8]
  Interaction with transporter: interacts
[5]; [21]
  AUCtissue/AUCblood (biodistribution ratio): 0.19 ± 0.05
  Cmax: 4.21 ± 0.44 ^d μg/mL
  MRT: 4.9 ± 1.28 h
  Tmax: 100 ± 14 ^d min
  t1/2: 181 ± 56 ^d min
[5]; blood, + NBMPR 10 mg/kg i.v.
  Cmax: 97260 ± 24950 ng/mL
  MRT: 0.933 ± 0.1 h
  t1/2: 66 ± 3 min
[5]; fetus, + NBMPR 10 mg/kg i.v.
  AUCtissue/AUCblood (biodistribution ratio): 0.27 ± 0.07
  Cmax: 4.69 ± 1.92 ^d μg/mL
  MRT: 12.7 ± 4.25 h
  Tmax: 93 ± 16 ^d min
  t1/2: 507 ± 178 ^d min
[5]; [15]
  AUCtissue/AUCblood (biodistribution ratio): 0.14 ± 0.06
  Cmax: 2.95 ± 0.97 ^d μg/mL
  MRT: 4.18 ± 1.08 h
  Tmax: 106 ± 12 ^d min
  t1/2: 157 ± 56 ^d min
[9]
  Detection in plasma of nursing pups: can be detected
[6]; amniotic fluid dialysate, 60 min after administration
  Concentration in dialysate sample (representative chromatogram): 10.05 ng/mL
[6]; [22]
  AUCtissue/AUCblood (biodistribution ratio): 0.19 ± 0.03
  Cmax: 4.78 ± 0.83 ^b μg/mL
  MRT: 2.82 ± 0.13 h
  Tmax: 150 ± 33 min
  t1/2: 148 ± 52 ^b min
[6]; blood dialysate, 140 min after molnupiravir 100 mg/kg i.v.
  Concentration in dialysate sample (representative chromatogram): 960 ng/mL
[6]; [16]
  Cmax: 116500 ± 3870 ng/mL
  MRT: 0.95 ± 0.1 h
  Tmax: 40 min
  t1/2: 45 ± 5 min
[6]; dialysates of all organs
  Time post-administration until which detected: 360 min
[6]; fetus dialysate, collected at 140 min
  Concentration in dialysate sample (representative chromatogram): 185 ng/mL
[6]; [23]
  AUCtissue/AUCblood (biodistribution ratio): 0.29 ± 0.11
  Cmax: 7.20 ± 2.10 ^b μg/mL
  MRT: 2.62 ± 0.167 h
  Tmax: 123 ± 11 ^b min
  t1/2: 492 ± 305 ^b min
[6]; placenta dialysate, 80 min after administration
  Concentration in dialysate sample (representative chromatogram): 126.2 ng/mL
[6]; [24]
  AUCtissue/AUCblood (biodistribution ratio): 0.09 ± 0.01
  Cmax: 2.98 ± 0.42 ^b μg/mL
  MRT: 2.6 ± 0.167 h
  Tmax: 90 ± 16 min
  t1/2: 138 ± 18 ^b min
[6]; range over fetus, placenta, amniotic fluid
  Transfer ratio across the blood-placenta barrier: 9–29%
[10]
  Median Tmax in plasma: 1 h
